# Source: ChEMBL document CHEMBL4477235, “Evolution of a Novel, Orally Bioavailable Series of PI3Kδ Inhibitors from an Inhaled Lead for the Treatment of Respiratory Disease” (J Med Chem, 2016)
# pIC50: −log10 of the molar value.
# Experiments:
# [1] = Clearance in rat liver microsomes at 0.5 uM measured up to 30 mins by LC-MS/MS analysis; type: ADME, Microsome; settings: 0.5 h
# Summary of the method: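 Rat liver microsomes (0.5 mg protein/mL) prewarmed 10 min at 37 °C, started with NADPH regeneration system. Final compound 0.5 μM. Sampled at 0, 3, 6, 12 and 30 min into acetonitrile with internal standard. Peak area ratios by LC–MS/MS fitted to log-linear decline. Clearance scaled by protein concentration, incubation volume and 52.5 mg microsomal protein/g liver.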
# [2] = Volume of distribution at steady state in Sprague-Dawley rat at 3 mg/kg, po or 1 mg/kg, iv measured up to 7 hrs by LC-MS/MS analysis; type: ADME, organism-based; settings: in vivo, read-out: Vdss
# Summary of the method: (§1)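 Male Sprague Dawley rats, n = 2 per route, were dosed discretely at 3 mg/kg orally or 1 mg/kg intravenously. The dosing solution was DMSO/PEG200/water (5:45:50 v/v/v). Serial tail-vein blood samples were taken over 0–7 h, and parent compound was quantified by LC–MS/MS. Parameters were estimated by noncompartmental analysis.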
# [3] = molecular target: T1, Phosphatidylinositol 4,5-bisphosphate 3-kinase catalytic subunit delta isoform (Homo sapiens, UniProt O00329)
# T1 sequence (O00329 whole entry): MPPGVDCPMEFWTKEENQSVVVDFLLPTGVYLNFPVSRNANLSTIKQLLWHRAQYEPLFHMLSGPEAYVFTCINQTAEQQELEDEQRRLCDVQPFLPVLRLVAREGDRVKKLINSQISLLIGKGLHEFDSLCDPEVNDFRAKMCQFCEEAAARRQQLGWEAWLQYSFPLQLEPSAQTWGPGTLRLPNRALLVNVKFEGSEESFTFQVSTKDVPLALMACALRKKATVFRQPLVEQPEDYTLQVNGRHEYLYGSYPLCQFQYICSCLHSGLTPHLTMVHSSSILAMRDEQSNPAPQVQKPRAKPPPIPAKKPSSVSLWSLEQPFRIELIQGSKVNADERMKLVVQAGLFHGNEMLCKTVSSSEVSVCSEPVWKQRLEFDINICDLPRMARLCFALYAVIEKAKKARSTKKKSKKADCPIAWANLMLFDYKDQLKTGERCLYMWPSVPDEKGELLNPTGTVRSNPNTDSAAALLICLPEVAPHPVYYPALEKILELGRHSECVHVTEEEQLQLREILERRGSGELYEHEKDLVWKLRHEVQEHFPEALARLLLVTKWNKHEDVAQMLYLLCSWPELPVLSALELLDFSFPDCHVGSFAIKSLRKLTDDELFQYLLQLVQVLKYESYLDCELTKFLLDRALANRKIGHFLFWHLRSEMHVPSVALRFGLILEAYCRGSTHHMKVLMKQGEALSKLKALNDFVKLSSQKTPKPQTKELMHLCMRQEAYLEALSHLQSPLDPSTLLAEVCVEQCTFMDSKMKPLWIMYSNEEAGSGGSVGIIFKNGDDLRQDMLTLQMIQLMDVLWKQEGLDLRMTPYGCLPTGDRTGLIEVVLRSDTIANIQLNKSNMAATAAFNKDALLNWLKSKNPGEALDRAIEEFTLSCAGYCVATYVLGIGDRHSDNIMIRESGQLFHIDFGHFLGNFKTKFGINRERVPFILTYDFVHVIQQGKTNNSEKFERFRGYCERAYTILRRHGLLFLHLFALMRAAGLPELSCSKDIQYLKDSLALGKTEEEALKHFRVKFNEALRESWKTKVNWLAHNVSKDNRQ
# [4] = molecular target: T1, Phosphatidylinositol 4,5-bisphosphate 3-kinase catalytic subunit delta isoform; remark: listed apart in the source
# [5] = Kinetic solubility in phosphate buffered saline at pH 7.4 after 1 hr by chemiluminescent nitrogen detection method; type: physicochemical; settings: read-out: Kinetic_solubility
# Summary of the method: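 The sample was then filtered, and the filtrate was quantified by calibrated flow-injection chemiluminescent nitrogen detection. Standard error was ±30 µM, and the upper limit was 500 µM from the 10 mM stock.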
# [6] = molecular target: Phosphatidylinositol 4,5-bisphosphate 3-kinase catalytic subunit delta isoform (Homo sapiens) (UniProt O00329); experiment: Ratio of IC50 for PI3Kdelta in human PBMC to IC50 for PI3Kdelta (unknown origin)
# Albumin = Albumin (Homo sapiens, UniProt P02768); experiment: Binding affinity to human serum albumin by HPLC analysis; type: ADME; settings: read-out: PB (converted)
# [7] = Oral bioavailability in Sprague-Dawley rat at 3 mg/kg measured up to 7 hrs by LC-MS/MS analysis; type: ADME, organism-based; settings: in vivo; for F: 7 h; summary of the method: as §1
# [8] = AUC (0 to t) in Sprague-Dawley rat at 3 mg/kg, po measured up to 7 hrs by LC-MS/MS analysis; type: ADME, organism-based; design: dose 3 mg/kg, time < 7 hr, route oral; settings: in vivo
# Summary of the method: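 Male Sprague Dawley rats were given a single oral dose of 3 mg/kg in DMSO/PEG200/water (5:45:50 v/v/v) at 6 mL/kg, with n = 2 per route. Blood was sampled serially from the tail vein over 0–7 h. Parent compound was quantified by LC–MS/MS, and parameters were derived by noncompartmental analysis.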
# Homo sapiens [9] = species: Homo sapiens; experiment: Selectivity ratio of IC50 for PI3Kalpha (unknown origin) to IC50 for PI3Kdelta (unknown origin)
# Summary of the method: (§2)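 Ratio of each isoform's HTRF IC50 to the PI3Kδ HTRF IC50. Enzymes were preincubated 15 min with 4-fold compound dilutions in HEPES pH 7.0, MgCl2, DTT buffer. […] PIP2 was 5 µM for δ and 8 µM for α/β/γ. 60 min reaction, then EDTA quench with GRP-1 PH domain/APC/Eu detection. Four-parameter fit.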
# [10] = Clearance in mouse liver microsomes at 0.5 uM measured up to 30 mins by LC-MS/MS analysis; type: ADME, Microsome; settings: 0.5 h
# Homo sapiens [11] = species: Homo sapiens; experiment: Selectivity ratio of IC50 for PI3Kgamma (unknown origin) to IC50 for PI3Kdelta (unknown origin); summary of the method: as §2
# [12] = Clearance in human liver microsomes at 0.5 uM measured up to 30 mins by LC-MS/MS analysis; type: ADME, Microsome; settings: 0.5 h
# [13] = Half life in Sprague-Dawley rat at 1 mg/kg, iv by LC-MS/MS analysis; type: ADME, organism-based; settings: in vivo
# Summary of the method: (§3)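 Male Sprague Dawley rats (n = 2/route), intravenous dose as a solution in DMSO/PEG200/water (5:45:50 v/v/v) at 2 mL/kg. Serial tail-vein blood sampling over 0–7 h. LC–MS/MS quantification of parent. Noncompartmental analysis.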
# Homo sapiens [14] = species: Homo sapiens; experiment: Selectivity ratio of IC50 for PI3Kbeta (unknown origin) to IC50 for PI3Kdelta (unknown origin); summary of the method: as §2
# [15] = Lipophilicity, log D of compound at pH 7.4 by chromatographic method; type: physicochemical; settings: buffer
# [16] = molecular target: Phosphatidylinositol 4,5-bisphosphate 3-kinase catalytic subunit beta isoform (Homo sapiens, UniProt P42338); experiment: Inhibition of PI3Kbeta (unknown origin) using PIP2 as substrate preincubated for 15 mins followed by substrate addition measured after 60 mins in presence of biotin-labeled PIP3 by HTRF assay
# Summary of the method: (§4)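 HTRF kinase assay in 50 mM HEPES pH 7.0, 150 mM NaCl, 10 mM MgCl₂, 1 mM DTT. Enzyme preincubated 15 min with 4-fold serially diluted compound. […] Quenched after 60 min with EDTA plus GRP-1 PH domain/streptavidin-APC/Eu-antiGST detection, then equilibrated 60 min in the dark. Data normalized to no-compound and no-enzyme controls. IC50 from four-parameter fit.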
# [17] = molecular target: Phosphatidylinositol 4,5-bisphosphate 3-kinase catalytic subunit gamma isoform (Homo sapiens, UniProt P48736); experiment: Inhibition of PI3Kgamma (unknown origin) using PIP2 as substrate preincubated for 15 mins followed by substrate addition measured after 60 mins in presence of biotin-labeled PIP3 by HTRF assay; summary of the method: as §4
# [18] = molecular target: Phosphatidylinositol 4,5-bisphosphate 3-kinase catalytic subunit alpha isoform (Homo sapiens, UniProt P42336); experiment: Inhibition of PI3Kalpha (unknown origin) using PIP2 as substrate preincubated for 15 mins followed by substrate addition measured after 60 mins in presence of biotin-labeled PIP3 by HTRF assay; summary of the method: as §4
# [19] = AUC(infinity) in Sprague-Dawley rat at 3 mg/kg, po measured up to 7 hrs by LC-MS/MS analysis; type: ADME, organism-based; design: dose 3 mg/kg, time infinity, route oral; settings: in vivo
# Summary of the method: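 Male Sprague Dawley rats (n = 2/route), oral dose in DMSO/PEG200/water (5:45:50 v/v/v) at 6 mL/kg. Serial tail-vein bleeds over 0–7 h. Parent compound quantified by LC–MS/MS. Parameters from noncompartmental analysis.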
# [20] = Clearance in Sprague-Dawley rat at 1 mg/kg, iv measured up to 7 hrs by LC-MS/MS analysis; type: ADME, organism-based; settings: in vivo; summary of the method: as §3
# [21] = Cmax in Sprague-Dawley rat at 3 mg/kg, po measured up to 7 hrs by LC-MS/MS analysis; type: ADME, organism-based; design: dose 3 mg/kg, route oral; settings: in vivo
# Albumin, sequence (P02768 whole entry): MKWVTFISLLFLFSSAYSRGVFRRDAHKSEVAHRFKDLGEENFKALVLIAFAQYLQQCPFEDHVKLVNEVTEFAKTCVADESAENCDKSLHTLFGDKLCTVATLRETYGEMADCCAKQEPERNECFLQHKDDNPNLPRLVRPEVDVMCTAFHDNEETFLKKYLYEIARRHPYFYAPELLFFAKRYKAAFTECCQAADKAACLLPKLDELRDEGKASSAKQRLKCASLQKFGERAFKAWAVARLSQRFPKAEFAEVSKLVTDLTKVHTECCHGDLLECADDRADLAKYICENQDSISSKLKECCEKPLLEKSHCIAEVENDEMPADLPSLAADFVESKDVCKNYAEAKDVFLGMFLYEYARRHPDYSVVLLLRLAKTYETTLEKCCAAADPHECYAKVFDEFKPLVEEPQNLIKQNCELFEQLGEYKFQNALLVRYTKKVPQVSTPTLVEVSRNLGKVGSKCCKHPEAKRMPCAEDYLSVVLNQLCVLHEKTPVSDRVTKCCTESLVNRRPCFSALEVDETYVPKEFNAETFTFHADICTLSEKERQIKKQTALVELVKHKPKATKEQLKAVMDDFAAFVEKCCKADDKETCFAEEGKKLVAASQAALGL
# Phosphatidylinositol 4,5-bisphosphate 3-kinase catalytic subunit beta isoform, sequence (P42338 whole entry, the tested form may be a part, canonical isoform): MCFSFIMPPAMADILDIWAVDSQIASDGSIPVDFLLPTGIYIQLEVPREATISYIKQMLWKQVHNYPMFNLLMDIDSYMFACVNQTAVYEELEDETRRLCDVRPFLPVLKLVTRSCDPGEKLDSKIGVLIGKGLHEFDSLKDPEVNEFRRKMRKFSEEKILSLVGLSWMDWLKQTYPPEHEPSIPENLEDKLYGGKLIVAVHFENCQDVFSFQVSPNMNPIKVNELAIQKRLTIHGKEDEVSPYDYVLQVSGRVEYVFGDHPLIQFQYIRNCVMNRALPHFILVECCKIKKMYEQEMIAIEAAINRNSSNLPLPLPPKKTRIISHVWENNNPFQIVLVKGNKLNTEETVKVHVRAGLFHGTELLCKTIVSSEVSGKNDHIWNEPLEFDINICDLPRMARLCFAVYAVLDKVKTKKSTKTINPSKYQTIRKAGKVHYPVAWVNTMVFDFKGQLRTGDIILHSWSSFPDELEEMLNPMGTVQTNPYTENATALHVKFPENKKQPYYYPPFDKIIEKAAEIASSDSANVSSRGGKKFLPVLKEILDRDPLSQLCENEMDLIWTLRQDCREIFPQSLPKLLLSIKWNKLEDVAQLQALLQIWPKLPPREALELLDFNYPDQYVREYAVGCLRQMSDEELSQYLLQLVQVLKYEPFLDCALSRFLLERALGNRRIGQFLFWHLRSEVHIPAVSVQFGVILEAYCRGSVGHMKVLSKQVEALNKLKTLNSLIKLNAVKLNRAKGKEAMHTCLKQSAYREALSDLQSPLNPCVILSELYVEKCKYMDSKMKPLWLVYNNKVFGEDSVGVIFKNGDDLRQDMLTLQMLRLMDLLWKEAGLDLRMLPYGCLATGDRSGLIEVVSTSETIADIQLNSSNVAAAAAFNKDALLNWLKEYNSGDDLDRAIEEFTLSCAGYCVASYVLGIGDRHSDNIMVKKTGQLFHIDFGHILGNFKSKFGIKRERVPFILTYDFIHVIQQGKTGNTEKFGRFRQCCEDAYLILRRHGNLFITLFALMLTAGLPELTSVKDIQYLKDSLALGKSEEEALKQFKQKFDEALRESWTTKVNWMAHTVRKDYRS
# Phosphatidylinositol 4,5-bisphosphate 3-kinase catalytic subunit gamma isoform, sequence (P48736 whole entry, canonical isoform): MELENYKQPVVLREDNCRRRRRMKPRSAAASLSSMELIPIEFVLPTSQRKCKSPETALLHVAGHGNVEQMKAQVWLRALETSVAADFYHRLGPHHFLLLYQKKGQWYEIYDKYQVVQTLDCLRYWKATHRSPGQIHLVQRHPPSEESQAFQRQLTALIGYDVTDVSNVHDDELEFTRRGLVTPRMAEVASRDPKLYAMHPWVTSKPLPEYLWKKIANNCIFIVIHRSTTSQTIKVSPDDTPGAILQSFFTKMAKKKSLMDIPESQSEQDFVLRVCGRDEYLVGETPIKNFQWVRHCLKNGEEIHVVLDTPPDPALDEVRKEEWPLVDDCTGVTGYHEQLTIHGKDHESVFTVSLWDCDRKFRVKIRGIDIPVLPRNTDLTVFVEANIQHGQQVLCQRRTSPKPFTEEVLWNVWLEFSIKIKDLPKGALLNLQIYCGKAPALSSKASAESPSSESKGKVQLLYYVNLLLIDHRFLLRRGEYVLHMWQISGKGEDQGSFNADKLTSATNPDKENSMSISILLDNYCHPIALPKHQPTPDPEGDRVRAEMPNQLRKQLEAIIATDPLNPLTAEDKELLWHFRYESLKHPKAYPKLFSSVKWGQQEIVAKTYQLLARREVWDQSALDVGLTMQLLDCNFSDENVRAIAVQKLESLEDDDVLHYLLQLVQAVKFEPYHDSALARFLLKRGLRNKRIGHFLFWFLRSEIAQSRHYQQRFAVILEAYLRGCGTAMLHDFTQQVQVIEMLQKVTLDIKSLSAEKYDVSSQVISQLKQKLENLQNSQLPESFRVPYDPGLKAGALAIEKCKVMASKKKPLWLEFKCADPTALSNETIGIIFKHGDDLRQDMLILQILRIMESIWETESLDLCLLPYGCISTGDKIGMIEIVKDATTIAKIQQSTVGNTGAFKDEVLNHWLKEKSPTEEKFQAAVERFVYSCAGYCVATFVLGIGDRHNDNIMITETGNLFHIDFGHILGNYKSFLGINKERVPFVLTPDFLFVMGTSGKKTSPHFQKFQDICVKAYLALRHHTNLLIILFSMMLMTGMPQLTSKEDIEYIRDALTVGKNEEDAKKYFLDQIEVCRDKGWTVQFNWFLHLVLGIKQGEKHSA
# Phosphatidylinositol 4,5-bisphosphate 3-kinase catalytic subunit alpha isoform, sequence (P42336 whole entry, canonical isoform): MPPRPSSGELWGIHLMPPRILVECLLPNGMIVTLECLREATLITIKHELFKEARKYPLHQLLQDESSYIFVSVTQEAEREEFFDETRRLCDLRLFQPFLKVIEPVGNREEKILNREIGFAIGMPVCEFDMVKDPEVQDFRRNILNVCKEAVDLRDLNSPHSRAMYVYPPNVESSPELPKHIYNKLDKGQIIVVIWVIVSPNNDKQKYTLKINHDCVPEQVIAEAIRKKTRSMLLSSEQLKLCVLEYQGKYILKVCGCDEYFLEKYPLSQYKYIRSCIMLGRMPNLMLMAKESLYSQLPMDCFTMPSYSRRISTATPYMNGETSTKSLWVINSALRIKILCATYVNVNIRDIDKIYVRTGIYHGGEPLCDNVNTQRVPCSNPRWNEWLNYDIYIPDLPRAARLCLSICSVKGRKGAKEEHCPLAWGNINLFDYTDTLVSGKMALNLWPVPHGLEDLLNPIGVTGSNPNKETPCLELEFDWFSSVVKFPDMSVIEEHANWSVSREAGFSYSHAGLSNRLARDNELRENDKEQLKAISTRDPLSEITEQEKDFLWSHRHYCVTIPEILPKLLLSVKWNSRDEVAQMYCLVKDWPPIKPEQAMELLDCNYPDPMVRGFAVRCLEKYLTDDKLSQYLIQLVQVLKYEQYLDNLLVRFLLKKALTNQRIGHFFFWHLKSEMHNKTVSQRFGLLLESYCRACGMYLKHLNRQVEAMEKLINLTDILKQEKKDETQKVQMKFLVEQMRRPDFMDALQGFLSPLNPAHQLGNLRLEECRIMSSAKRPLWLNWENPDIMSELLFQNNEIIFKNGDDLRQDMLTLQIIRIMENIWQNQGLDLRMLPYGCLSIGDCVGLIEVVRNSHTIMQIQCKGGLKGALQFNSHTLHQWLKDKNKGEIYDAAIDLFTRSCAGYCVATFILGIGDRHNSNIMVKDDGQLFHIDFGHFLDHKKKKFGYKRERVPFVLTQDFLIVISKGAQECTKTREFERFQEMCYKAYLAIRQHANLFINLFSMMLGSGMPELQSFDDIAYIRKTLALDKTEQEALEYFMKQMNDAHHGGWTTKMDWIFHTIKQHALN
SMILES,CLH [1] [mL/min/g],Vd [2] [L/kg],pIC50 [3],solubility kinetic at 1 h [5] [mg/mL],fraction unbound (Albumin),Ratio IC50 (Homo sapiens [9]),CLH [10] [mL/min/g],Ratio IC50 (Homo sapiens [11]),CLH [12] [mL/min/g],half-life [13] [h],Ratio IC50 (Homo sapiens [14]),chromatographic logD [15],other results
COc1ncc(-c2cc3c(c(NC(=O)c4cccc(C)n4)c2)COC3)cc1NS(C)(=O)=O,1.2,1.6,8.30,0.05,0.07,50,1.4,25,< 0.5,3.4,126,,pIC50 [4]: 6.70; Ratio IC50 [6]: > 10; F [7]: 1.5%; AUCt [8]: 0.042 µg·h/mL
COc1ncc(-c2ccc3c(c2)COC3)cc1NS(C)(=O)=O,,,6.10,0.092,,5,,4,,,2.5,3.5,pIC50 [16]: 5.70; pIC50 [17]: 5.50; pIC50 [18]: 5.40
COc1ncc(-c2cc3c(c(NC(=O)c4csc(C)n4)c2)COC3)cc1NS(C)(=O)=O,,,8.10,,,50,,25,,,63,,
COc1ncc(-c2cc3c(c(-c4ccccn4)c2)COC3)cc1NS(C)(=O)=O,,,7.20,,,10,,6,,,20,,
COc1ncc(-c2cc3c(c(-c4nnc(C)o4)c2)COC3)cc1NS(C)(=O)=O,< 0.5,0.5,7.70,0.195,0.1,5,1,5,< 0.5,0.9,13,,pIC50 [4]: 6.70; Ratio IC50 [6]: > 10; AUC ([19]; 7 h): 1.37 µg·h/mL; F [7]: 56%
COc1ncc(-c2ccc3cn[nH]c3c2)cc1NS(C)(=O)=O,,,,0.031,,,,,,,,2.6,pIC50 [16]: 5.10; pIC50 [17]: 5.60; pIC50 [18]: 5.10
COc1ncc(-c2cc(-c3ncc(CN4C[C@@H](C)O[C@@H](C)C4)o3)c3cn[nH]c3c2)cc1NS(C)(=O)=O,1.9,3.5,,0.182,0.1,,5.9,,3.2,2.6,,3.3,clearance [20]: 3 L/h/kg; AUC(0-inf) ([19]; Sprague-Dawley): < 0.024 µg·h/mL; Cmax [21]: < 2 ng/mL; bioavailability ([7]; Sprague-Dawley): < 2%
COc1ncc(-c2cc3c(c(NC(C)=O)c2)COC3)cc1NS(C)(=O)=O,,,6.40,,,4,,13,,,13,,
COc1ncc(-c2cc(NC(=O)c3csc(C)n3)c3cn[nH]c3c2)cc1NS(C)(=O)=O,,,,,,63,,16,,,63,,
